Many of the other results were omitted from the sample, so hits are more common in it than they were.
T cruzi growth-1: T. cruzi proliferation inhibition. T. cruzi beta-gal in NIH3T3, GalScreen luminescence, 90 h. inhibition, % at 8.34 µM. 77,000 tested, 5.9% active. AID 624255;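 active = mean inhibition above about 93%, with at least 55% of replicates each passing it, limit read from the data, passing the limit was not always enough; inconclusive = only one of those two conditions holds; inactive = neither condition holds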
GASC1 inh: blocks human GASC-1 (KDM4C) demethylase activity | inhibition, % at 12.5 µM | Q9H3R0 | 96,000 tested, 0.15% active | GST-KDM4C 2-372, H3K9me3 peptide, LANCE TR-FRET;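 active = mean replicate inhibition above about 25%, with at least 55% of replicates also reaching it, limit read from the data, passing the limit was not always enough; inconclusive = only one of those two conditions met; inactive = neither condition met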
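Test system: N-terminal GST-fused human GASC-1 (KDM4C) fragment, residues 2-372; quantity: GASC-1 enzyme at 10 nM final in reaction; dosing: single dose; schedule: 30 min demethylation and 1 h detection at room temperature; signal: LANCE TR-FRET, excitation 340 nm, emissions 618 and 671 nm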
IDH1 R132H inh: inhibitors of human IDH1 R132H | 70,000 tested, 0.18% active | inhibition, % at 10 µM | IDH1 R132H reductase, diaphorase/resazurin fluorescence, 60 min; in the data active = inhibition above about 34%; inconclusive = no clear call, values can overlap the other calls; inactive = below about 11%;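 also: 0% = DMSO and 100% = no enzyme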
Target sequence (O75874 whole entry R132H): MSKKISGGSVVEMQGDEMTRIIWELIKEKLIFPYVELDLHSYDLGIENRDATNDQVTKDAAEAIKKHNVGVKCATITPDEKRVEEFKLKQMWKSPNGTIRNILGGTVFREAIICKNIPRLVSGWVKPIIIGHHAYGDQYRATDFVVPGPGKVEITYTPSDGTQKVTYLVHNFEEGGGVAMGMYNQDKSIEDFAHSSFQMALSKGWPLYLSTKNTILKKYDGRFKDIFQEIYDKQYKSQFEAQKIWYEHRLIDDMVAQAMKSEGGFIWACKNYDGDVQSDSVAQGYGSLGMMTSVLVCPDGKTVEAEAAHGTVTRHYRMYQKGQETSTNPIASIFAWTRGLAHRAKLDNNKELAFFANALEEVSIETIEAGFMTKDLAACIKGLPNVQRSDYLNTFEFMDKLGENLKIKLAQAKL
T cruzi growth-2: blocks T. cruzi growth in NIH3T3 host cells; shares compounds with T cruzi growth-1; T. cruzi beta-gal in NIH3T3, GalScreen luminescence, 90 h; inhibition, % at 8.35 µM; 5,600 tested, 72% active; AID 651739;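 active = mean replicate inhibition above about 95% and at least 55% of replicates individually reaching it, limit read from the data; inconclusive = only one of the two criteria is met; inactive = neither criterion is met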
T cruzi growth-3: Trypanosoma cruzi proliferation inhibition. inhibition, % at 2.09 µM. AID 651740. shares compounds with T cruzi growth-1. T. cruzi beta-gal in NIH3T3, GalScreen luminescence, 90 h. 5,600 tested, 21% active;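 active = mean inhibition above about 95%, with at least 55% of replicates also reaching it, limit read from the data; inconclusive = meets just one of the two conditions; inactive = meets neither condition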;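 also: plate controls were neutral control median for no effect and positive control median for full effect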
3T3 cytotox: kills mouse NIH/3T3 fibroblasts; shares compounds with T cruzi growth-1; NIH/3T3 viability, CellTiter-Glo ATP luminescence, 90 h; cytotoxicity (signal decrease), % at 8.35 µM; 5,600 tested, 14% active;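 active = mean signal decrease across replicates above about 35% based on untreated-well scatter, with enough replicates individually passing, limit read from the data; inconclusive = no rule stated though some were filed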;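 also: 0% = median of neutral control wells and 100% = median of positive control wells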
NIH3T3 tox 2: NIH/3T3 (mouse) viability loss. shares compounds with T cruzi growth-1. NIH/3T3 viability, CellTiter-Glo ATP luminescence, 90 h. inhibition, % at 24.9 µM. 5,600 tested, 56% active;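 active = mean loss of cell viability signal at or above a set limit, and enough replicates individually reaching it; inconclusive = meets only the mean limit or only the replicate share; inactive = meets neither condition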;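 also: 0% = median of neutral control wells and 100% = median of positive control wells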
Starred values were filed as active, the others as inactive; ? = inconclusive; . = no result shown.

SMILES	T cruzi growth-1	GASC1 inh	IDH1 R132H inh	T cruzi growth-2	T cruzi growth-3	3T3 cytotox	NIH3T3 tox 2
CN1C(=O)c2cc(NC(=O)c3ccc(F)c(F)c3)ccc2OC[C@H]2O[C@@H](CC(=O)N[C@@H]3CCN(Cc4ccccc4)C3)CC[C@@H]21	98*	-2	.	61	74	-2	7
O=C(C[C@@H]1C[C@H]2c3cc(NC(=O)NC4CCCC4)ccc3O[C@H]2[C@H](CO)O1)NCc1ccc(-c2ccccc2)cc1	100*	-1	1	105*	?	-12	51*
CCc1cnc(N2[C@H](CO)[C@@H](c3ccc(-c4cccc(F)c4)cc3)[C@@H]2C#N)s1	85	-1	.	.	.	.	.
C[C@@H]1CCCCO[C@@H](CN(C)S(=O)(=O)c2ccc(Cl)cc2)[C@@H](C)CN([C@@H](C)CO)C(=O)c2cc(NS(=O)(=O)c3ccccc3)ccc2O1	.	6	.	.	.	.	.
C[C@@H]1CCCCO[C@@H](CN(C)S(=O)(=O)c2ccc(F)cc2)[C@@H](C)CN([C@H](C)CO)C(=O)c2cc(NC(=O)Nc3ccc(C(F)(F)F)cc3)ccc2O1	104*	0	.	111*	106*	?	62*
C[C@@H]1CCCCO[C@H](CN(C)S(=O)(=O)c2ccccc2)[C@@H](C)CN([C@@H](C)CO)C(=O)c2cc(NC(=O)c3ccncc3)ccc2O1	.	1	3	.	.	.	.
O=C(Nc1ccc(C(F)(F)F)cc1)Nc1ccc2c(c1)[C@@H]1C[C@@H](CC(=O)N3CCc4ccccc4C3)O[C@@H](CO)[C@@H]1O2	77	1	0	.	.	.	.
C[C@@H]1CN([C@H](C)CO)C(=O)Cc2cc(NS(=O)(=O)c3ccc(F)cc3)ccc2O[C@@H]1CN(C)C(=O)Nc1ccc2c(c1)OCO2	36	1	-4	.	.	.	.
C[C@H]1CN([C@@H](C)CO)S(=O)(=O)c2ccc(C3=CCCC3)cc2O[C@H]1CN(C)C(=O)C1CCC1	52	-3	6	.	.	.	.
C[C@@H]1CCCCO[C@H](CN(C)Cc2ccc(C(F)(F)F)cc2)[C@@H](C)CN([C@@H](C)CO)C(=O)c2cc(NC(=O)C3CCCCC3)ccc2O1	?	-2	3	95*	108*	-2	27*
O=C(Nc1ccc(F)cc1)N1CCCCN2[C@H](CO)[C@@H](c3ccc(C#CC4CC4)cc3)[C@H]2C1	113*	0	.	111*	84	28	105*
COc1cccc(S(=O)(=O)N(C)C[C@H]2OCc3ccccc3-c3ccccc3C(=O)N([C@@H](C)CO)C[C@@H]2C)c1	74	-2	-11	.	.	.	.
COc1c(Cl)cc(C(=O)Nc2sc3c(c2C(=O)NCc2ccco2)CCCC3)cc1Cl	.	.	0	.	.	.	.
COc1cccc(S(=O)(=O)Nc2ccc3c(c2)C(=O)N(C)C[C@@H](OC)[C@H](C)CN(Cc2ccccc2F)[C@@H](C)CO3)c1	.	-1	0	.	.	.	.
O=C(NC[C@H]1N[C@H](CO)[C@@H]1c1ccc(-c2ccccc2F)cc1)c1ccccc1	?	-1	.	96*	11	2	105*
COc1ccccc1CNC(=O)C[C@@H]1CC[C@@H]2[C@H](COC[C@@H](O)CN2Cc2cccc(-c3ccncc3)c2)O1	92	5	.	.	.	.	.
CN(C)C(=O)c1ccc(-c2ccc3c(c2)[C@H]2[C@H](CCN2Cc2ccc4c(c2)OCO4)[C@@H](CO)N3)cc1	53	0	.	.	.	.	.
CO[C@@H]1CN(C)C(=O)c2ccc(NC(=O)Nc3cccc(F)c3)cc2OC[C@H](C)NC[C@H]1C	102*	0	0	6	11	-1	-16
COc1ccc(NC(=O)C(=O)NCc2ccccn2)cc1	.	.	0	.	.	.	.
Cc1cc(N)n(-c2ccc(Oc3ccccc3)cc2S(=O)(=O)O)n1	.	.	-1	.	.	.	.
OC(CN1CCN(C/C=C/c2ccccc2)CC1)Cn1c2ccccc2c2ccccc21 (centres undefined)	.	.	1	.	.	.	.
C/C=C/c1ccc([C@@H]2[C@@H](CO)N3CCCCN(C(=O)Nc4ccc(F)cc4)C[C@@H]23)cc1	97*	0	.	108*	39	17	74*
O=C1CN(S(=O)(=O)c2ccccc2)C[C@@H]2[C@H](c3ccc(C#Cc4ccccc4)cc3)[C@@H](CO)N12	.	-2	.	.	.	.	.
